Sampled rows, rich in hits. Any-hit rate of the full collection: about 1.6%.
PKA-R2B activ – activates the human PKA-R2B holoenzyme complex. P22694+P31323. PKA-R2B holoenzyme dissociation, Cy5-IP20 fluorescence polarization; R2B truncated from residue 108, S112A mutant; 0% DMSO only, 100% 113 µM cGMP. activation, % at 11.4 µM. hit rate 0.079% among 340,000. AID 504700;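 active = activation above a cutoff set at the mean over all compounds plus 3 SD, cut at about 18% in these data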;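 also: higher means more holoenzyme dissociation and a rise in polarization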
Target sequence (P31323 whole entry, looked up, other chains not shown, the tested form may be a part): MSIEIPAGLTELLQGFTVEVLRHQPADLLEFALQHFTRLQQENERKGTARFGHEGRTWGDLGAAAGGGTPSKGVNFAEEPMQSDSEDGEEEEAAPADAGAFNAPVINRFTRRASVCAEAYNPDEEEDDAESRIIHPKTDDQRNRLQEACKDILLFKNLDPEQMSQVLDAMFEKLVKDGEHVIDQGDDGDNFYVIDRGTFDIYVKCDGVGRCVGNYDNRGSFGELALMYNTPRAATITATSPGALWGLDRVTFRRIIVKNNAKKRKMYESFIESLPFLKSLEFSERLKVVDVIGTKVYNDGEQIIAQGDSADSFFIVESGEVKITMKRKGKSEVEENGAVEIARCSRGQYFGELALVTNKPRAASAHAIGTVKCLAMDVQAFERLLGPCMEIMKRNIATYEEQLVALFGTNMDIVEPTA
ATG4B inh – ATG4B (human) cysteine protease inhibition | ATG4B cleavage of LC3-PLA2, NBD-HPC fluorescence, 1 h | AID 504462 | inhibition, % at 8.33 µM | hit rate 0.51% among 340,000; in the data active = inhibition above about 40%
PfG6PD inh – PfG6PD (Plasmodium falciparum) enzyme inhibition. inhibition, % at 20 µM. hit rate 0.78% among 350,000. AID 504690. PfGluPho enzyme, NADPH resazurin-diaphorase fluorescence;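 active = inhibition reaching at least a set limit at 20 µM in the primary screen, cut at about 59% in these data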;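 also: 0% = DMSO wells with substrate and 100% = DMSO wells lacking glucose-6-phosphate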
HKDC1 inh – HKDC1 (human) hexokinase inhibition. Q2TB90. recombinant HKDC1, G6PDH/diaphorase resazurin coupled fluorescence. inhibition, % at 20 µM. hit rate 0.16% among 340,000. AID 493160;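 active = inhibition above about 35% when tested at 20 µM, limit read from the data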;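 also: plate controls were DMSO wells with enzyme for no effect and DMSO wells lacking enzyme for full effect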
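System: Recombinant HKDC1 hexokinase | Amount: HKDC1 at 5 µg/mL | Reagent: Glucose with 1 mM ATP | Doses: Single 20 µM dose | Incubation: Reaction time 90 min, room temperature, protected from light | Signal: Coupled resazurin fluorescence, excitation 525 nm, emission 613 nm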
T cell modulator – T cell immune modulators affecting CD8 T cell-vesicle binding; 2C CD8+ T cell-vesicle binding, flow cytometry; active compounds read low; response (vesicle binding), % at 7 µM; hit rate 0.068% among 330,000; AID 2052;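 active = response, share of CD8 T cells binding vesicles, and their 90th percentile fluorescence all below set limits, cut at about 80% in these data, passing the limit was not always enough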;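 also: values below 100% mean blocked vesicle binding to the CD8+ T cells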
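incubation = binding step 1.5 h, 37 °C, antibody labelling 20 min, ice | test system = 2C mouse CD8+ T cells | read-out basis = percent CD8+ FL2 mean versus row control | controls = Peptide-free naked vesicles (low) and QL9 vesicles with 0.7% DMSO vehicle (high) | detection = flow cytometry of vesicle-bound cells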
PKA-R1A activ – activators of PKA-R1A complex | P00514+P68181 | PKA-R1A dissociation, Cy5-IP20 fluorescence polarization; scaled: DMSO 0%, 113 µM cGMP 100% | activation, % at 11.4 µM | hit rate 0.083% among 340,000;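 active = percent activation above the mean of all tested compounds plus 3 SD, cut at about 19% in these data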;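 also: higher means more PKAc released from R1A so a rise in polarization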
PfG6PD confirm – PfG6PD inhibition, single-dose confirmed; shares compounds with PfG6PD inh; recombinant PfGluPho, NADPH-diaphorase-resazurin fluorescence; inhibition, % at 20 µM; hit rate 34% among 2,400;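 active = inhibition of at least 50% at 20 µM in any single replicate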;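 also: 0% = DMSO with substrate and 100% = DMSO lacking glucose-6-phosphate substrate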
Diaph ctr 10uM – diaphorase inhibition or oxidation at 10 uM NADPH; shares compounds with PfG6PD inh; diaphorase-coupled resazurin reduction, fluorescence, NADPH 10 uM; inhibition, % at 20 µM; hit rate 39% among 820;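 active = average inhibition reaching 50% or more with the compound at 20 µM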;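 also: resorufin red fluorescence formed as diaphorase reduces resazurin using NADPH; 0% = DMSO with enzyme and 100% = DMSO without enzyme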
Diaph ctr 30uM – counter-screen for P. falciparum G6PD inhibitors: diaphorase inhibitors, oxidizers; shares compounds with PfG6PD inh; AID 504863; hit rate 29% among 820; inhibition, % at 20 µM; Diaphorase/resazurin coupled assay, resorufin fluorescence, 30 uM NADPH;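 active = inhibition averaging 50% or more, tested at 20 µM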;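 also: 0% = DMSO with enzyme and 100% = DMSO wells lacking diaphorase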
Numbers without * were called inactive; i = inactive; / = no result given.

SMILES	PKA-R2B activ	ATG4B inh	PfG6PD inh	HKDC1 inh	T cell modulator	PKA-R1A activ	PfG6PD confirm	others
OCc1cccc(Nc2ncnc3sc4c(c23)CCCCC4)c1	-1	-8	10	4	546	0	/
COc1ccc(N2C=C3C(=O)C(C)(OC(=O)CCc4ccccc4)C(=O)C=C3C=C2c2ccc(C#N)cc2)cc1 (stereo not drawn)	6	1	69*	35	i	3	4
COc1cc(Sc2ccc(C)cc2)c(OC)cc1N	-4	-2	60*	17	929	-1	56*	Diaph ctr 10uM=17;Diaph ctr 30uM=17
CCOC(=O)c1c(C)n(C)c2cc([N+](=O)[O-])c(O)c([N+](=O)[O-])c12	-15	-1	2	-2	233	0	/
O=C(Nc1ccccc1C(=O)N/N=C/c1ccc(F)cc1)c1ccccc1Br	-6	21	104*	1	/	-3	84*	Diaph ctr 10uM=69*;Diaph ctr 30uM=59*
OCCN1CCN(C(=S)c2ccc(Cl)cc2)CC1	-10	3	56	-3	282	-4	/
COc1ccc(CCNC(=O)CN2C(=O)C(=O)N(C3CCCC3)C2=O)cc1OC	-10	-41	13	-6	248	5	/
CCCc1nc2oc3c(=O)[nH]cnc3c2c2c1CCCC2	9	-4	-4	-1	201	17	/
CCN=c1scc(C)n1/N=C/c1ccc(O)c(O)c1O	2	-7	80*	18	360	-8	72*	Diaph ctr 10uM=25;Diaph ctr 30uM=37
COc1ccc(C2(C)NC(=O)N(CC(=O)Nc3ccc(Br)cc3F)C2=O)cc1OC (stereo not drawn)	9	-4	-2	1	239	4	/
CCCC(C)c1oc(=O)cc(O)c1C (stereo not drawn)	8	-1	0	-2	/	-4	/
COc1cccc2ccc(CC(O)(c3ccccc3)c3ccccc3)nc12	5	/	13	/	/	1	/
CCN(C(=O)COC(=O)CCC1CCCC1)c1c(N)n(Cc2ccccc2)c(=O)[nH]c1=O	-2	0	-1	-5	/	-16	/
COc1cccc(C(=O)Nc2ccc(Cl)c(C(F)(F)F)c2)c1	1	-8	65*	3	215	-14	-15
Cc1cccc(OCCn2c(=S)[nH]c3ccccc32)c1	-7	-6	68*	-10	501	1	32
Nn1c(SCC(=O)NC2CCCC2)nnc1C(F)(F)F	-5	/	-2	/	/	3	/
COc1ccc(C(C)=O)c(OCC(=O)NCCC2=CCCCC2)c1	-5	/	65*	/	/	2	44
CCn1cc(C(=O)Nc2ccc(NC(=O)c3ccco3)cc2)c(=O)c2ccc(C)nc21	-8	8	-1	5	98	-5	/
CC1=C(C#N)C(C)(C)C(C#N)=C(C)N1	-8	/	10	/	/	-3	/
Oc1ccc(Cl)cc1/C=C/c1ccc2cccc(O)c2n1	-1	13	74*	-8	/	3	-5
CS(=O)(=O)N(CC(=O)N/N=C/c1cccs1)c1cccc(Cl)c1Cl	-18	-4	65*	0	317	-21	43
c1ccc(-c2nc(NCc3cccnc3)c3ccccc3n2)cc1	1	14	-3	2	281	8	/
CCOc1ccc2c(c1)C(C)=CC(C)(C)N2	-9	-1	90*	13	390	-10	33
CCN(CC)CCNC(=O)CCCCn1c(=S)[nH]c2c([nH]c3ccc(OC)cc32)c1=O	-1	5	64*	-1	312	-2	47*	Diaph ctr 10uM=-3;Diaph ctr 30uM=-8
O=C(N/N=C/c1cc2c(cc1[N+](=O)[O-])OCO2)c1ccccn1	-9	7	72*	-1	233	0	20

Source: PubChem BioAssay
